Screening results: PubChem, Broad Institute
RAD52 anneal inh: RAD52 (human) annealing inhibition; inhibition, % at 18.7 µM; hit rate 0.46% among 360,000; recombinant RAD52 DNA annealing, FRET fluorescence; AID 651710;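 active = every replicate showing at least 50% inhibition; inconclusive = mean inhibition at least 50% but not in every replicate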
Target sequence (P43351 whole entry, looked up): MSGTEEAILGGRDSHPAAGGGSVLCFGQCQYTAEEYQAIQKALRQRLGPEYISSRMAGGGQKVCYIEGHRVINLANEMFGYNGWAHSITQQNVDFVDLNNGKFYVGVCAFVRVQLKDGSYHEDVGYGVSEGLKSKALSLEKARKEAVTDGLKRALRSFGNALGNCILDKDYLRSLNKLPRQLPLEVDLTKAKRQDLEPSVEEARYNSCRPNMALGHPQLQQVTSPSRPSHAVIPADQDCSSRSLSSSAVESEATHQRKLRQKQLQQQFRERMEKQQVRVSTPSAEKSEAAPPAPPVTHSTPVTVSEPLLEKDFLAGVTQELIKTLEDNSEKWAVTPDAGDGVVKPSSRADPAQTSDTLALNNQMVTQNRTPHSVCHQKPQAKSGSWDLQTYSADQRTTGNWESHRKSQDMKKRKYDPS
rRNA inh HTS: inhibitors of bacterial rRNA selective over humanized ribosomes | E. coli WT GFP vs humanized-ribosome RFP mutants, fluorescence, 24 h; active compounds read low; DMSO median 0, no signal -100 | GFP signal change (wild-type ribosome), % (test concentration not listed) | hit rate 1.6% among 350,000 | AID 720706;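 active = significant combined selectivity score with lowered wild-type GFP, culture density cut under 30%, mutant RFP and density less affected; inactive = any of these conditions unmet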
RAD54 branch: blocks human RAD54 Holliday junction branch migration; FAM/BHQ fluorescence; inhibition, % at 10.4 µM; hit rate 0.14% among 360,000;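 active = mean normalized replicate activity at least 40 and at least half of replicates scoring 40 or more; inconclusive = only one of the two criteria met; inactive = mean below 40 and under half of replicates reaching 40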;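 note: inhibitors cause a drop in the FAM fluorescence signal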
PglD inh: blocks C. jejuni PglD acetyltransferase activity | hit rate 0.098% among 360,000 | purified PglD enzyme, DTNB colorimetric CoA detection | inhibition, % at 12.5 µM; in the data active = inhibition above about 16%, passing the limit was not always enough; inconclusive = no clear call, values can overlap the other calls
Cneo AK release: causes C. neoformans cell lysis. adenylate kinase release luminescence, 4 h; normalised: neutral wells 0, clomiphene wells 100. lysis activity, % at 15 µM. hit rate 0.2% among 360,000. AID 651654;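 active = mean lysis activity across replicates of at least 80%, whatever share of replicates individually reach that level; inactive = mean lysis activity below 80%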
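Material – log-phase Cryptococcus neoformans yeast cells · Input – 5 × 10^6 yeast cells/mL · Medium – fresh YPD growth medium · Doses – single compound concentration per well · Timing – static 4 h at 37 °C with compound, 1 h detection · Detection – adenylate kinase release luminescence · Read-out – signal increase indicating cell lysis · Control set – Clomiphene as positive lysis control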
RAD52 DNA ctr: DNA binding artifact in RAD52 counter-screen; AC50, µM; Salmon sperm DNA/acridine orange FP displacement; hit rate 8% among 1,000; shares compounds with RAD52 anneal inh;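 active = fitted half-maximal concentration for signal loss at or below twice the highest dose tested, in every separate run, actives reach about 64 µM in these data; inconclusive = runs disagree, or flat partial signal loss, or poor fit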
AID977621: growth inhibition of wild-type GFP E. coli, dose response, H69 mutant RFP, cherry-pick; activity change, negative = inhibition at 50 µM; shares compounds with rRNA inh HTS; AID 977621; 1,900 tested, under 10 active; E. coli wild-type GFP strain growth, fluorescence, 24 h;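 active = Wild-type ribosome reporter drop at least double the humanized mutant ribosome reporter drop, growth loss under a set limit; inconclusive = no clear call, values can overlap the other calls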;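 note: wild-type GFP and H69 mutant RFP strains grown together 50/50 in each well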
AID977628: growth of wild-type and h24-humanized E. coli strains – h24 mutant RFP vs wild-type GFP, cherry-pick, dose response; AID 977628; E. coli WT GFP strain growth, fluorescence, 24 h; shares compounds with rRNA inh HTS; activity change, negative = inhibition at 50 µM; 1,900 tested, under 10 active;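 active = compound lowering the normal-ribosome reporter at least twice as much as the humanized-ribosome reporter, growth loss under a set limit; inconclusive = no clear call, values can overlap the other calls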;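 note: wild-type GFP and h24 humanized RFP strains co-cultured 1 to 1 per well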
A number is an active result; 0 = inactive; ? = inconclusive; - = no result given. Sampled rows, rich in hits. Any-hit rate of the full collection: about 1.9%.

SMILES | RAD52 anneal inh | rRNA inh HTS | RAD54 branch | PglD inh | Cneo AK release | AID977621 | AID977628 | others
CCS(=O)(=O)N[C@@H]1C=C[C@@H](CC(=O)NCc2ccc(F)cc2)O[C@H]1CO | - | - | 0 | 0 | 0 | - | -
COc1cccc(NC(=O)CSc2nc3c(sc4ccccc43)c(=O)n2CCN(C)C)c1 | 74 | -22 | - | - | - | ? | 0 | RAD52 DNA ctr=0
Cc1cccc(-c2ccc(C3[C@@H]4CN(C(=O)Nc5ccccc5)C[C@H]3N4)cc2)c1 (stereo not given in full) | - | 0 | - | - | - | - | -
CCCCN(CC)C(=S)Nc1ccc2nc(N3CCN(C)CC3)cc(C)c2c1 | 0 | 0 | 0 | 0 | 0 | - | -
C[C@@H]1CN([C@H](C)CO)C(=O)c2cc(NC(=O)CCC(F)(F)F)ccc2O[C@@H]1CN(C)S(=O)(=O)c1cn(C)cn1 | 0 | 0 | 0 | 0 | 0 | - | -
O=C(CCNc1cccc(Cl)c1)c1cccs1 | 0 | -20 | - | - | - | 0 | 0
Cc1noc(C)c1NC(=O)N(C)C[C@@H]1Oc2ccc(NC(=O)Cc3cn(C)c4ccccc34)cc2C(=O)N([C@H](C)CO)C[C@@H]1C | 0 | 0 | 0 | 0 | 0 | - | -
COc1ccc(-c2nc(C3CCCCC3)no2)cc1OC | 0 | -19 | 0 | 0 | 0 | 0 | 0
N#C[C@@H]1[C@@H](c2ccccc2-c2ccccc2F)[C@@H](CO)N1C(=O)C1CCOCC1 | 0 | 0 | - | - | - | - | -
CC(=O)N(C)C[C@@H]1Oc2ccc(NC(=O)NC(C)C)cc2C(=O)N(C)C[C@@H]1C | - | 0 | - | - | - | - | -
Cc1ccc(NC(=O)c2ccccc2F)c(NC(=O)c2ccccc2F)c1 | 0 | -20 | 0 | 0 | 0 | 0 | 0
COc1ccc2[nH]c3c(=O)n(CCCN4CCOCC4)cnc3c2c1 | 0 | 0 | 0 | 0 | 0 | - | -
O=C(NCc1ccccc1)C1C(=O)Nc2ccccc2C(=O)N1c1ccc2c(c1)OCCO2 (stereo not given) | 0 | -17 | - | - | - | 0 | 0
Cc1noc(C)c1NC(=O)N(C)C[C@@H]1OCCCC[C@@H](C)Oc2ccc(NC(=O)C3CCCCC3)cc2C(=O)N([C@@H](C)CO)C[C@@H]1C | 0 | 0 | 0 | 0 | 0 | - | -
O=C(Nc1ccc(C(=O)c2ccccc2)cc1)c1ccccc1 | 0 | -22 | 0 | 0 | 0 | 0 | -
CN(C)CC(=O)Nc1ccc2c(c1)[C@@H]1C[C@H](CC(=O)NCc3cc(F)ccc3F)O[C@@H](CO)[C@@H]1O2 | 0 | 0 | 0 | 0 | 0 | - | -
CCc1ccc(/C=C2/SC(=S)N(CCC(=O)NCCCN3CCOCC3)C2=O)cc1 | 0 | 0 | 0 | 0 | 0 | - | -
CC(C)CN(C(=O)c1cc([N+](=O)[O-])cc([N+](=O)[O-])c1)C1CCS(=O)(=O)C1 (stereo not given) | 0 | -16 | 0 | 0 | 0 | 0 | 0
O=C(NC(=S)Nc1ccccc1N1CCN(C(=O)c2ccccc2)CC1)c1ccccc1F | 0 | 0 | 0 | 0 | 0 | - | -
Cc1onc(-c2ccccc2Cl)c1C(=O)Nc1ccc(Cl)cn1 | 0 | -22 | - | - | - | 0 | 0
Cc1cc2nc(-c3cc(N4CCOCC4)ccc3[N+](=O)[O-])ccn2n1 | 0 | 0 | 0 | 0 | 0 | - | -
CC(=O)CSc1ccc(-c2nc3ccccc3[nH]2)cn1 | 0 | -24 | 0 | 0 | 0 | 0 | 0
CN1OC[C@@H]2CN(C(=O)c3ccco3)[C@H](c3ccc(-c4ccc(C#N)cc4)cc3)C[C@@H]21 | 0 | -19 | - | - | - | 0 | 0
CC(=O)c1ccc(N2CCN(C(=O)C3CCCN(c4ncnc5c4nc4n5CCCCC4)C3)CC2)cc1 (stereo not given) | 0 | 0 | 0 | 0 | 0 | - | -
CNC(=O)C[C@H]1CC[C@H]2[C@H](COc3ccc(NS(=O)(=O)c4ccc(F)cc4)cc3C(=O)N2C)O1 | - | 0 | 0 | 0 | 0 | - | -
SMILES | RAD52 anneal inh | rRNA inh HTS | RAD54 branch | PglD inh | Cneo AK release | AID977621 | AID977628 | others
CN(C)CCCN(C(=O)c1ccc(S(=O)(=O)N(C)Cc2ccccc2)cc1)c1nc2cc3c(cc2s1)OCO3 | 0 | 0 | 0 | 0 | 0 | - | -
Cc1ccc2c(c1)c1c3n2CCN(CC(N)=O)C3CCC1 (stereo not given) | 0 | 0 | 0 | 0 | 0 | - | -
COc1ccccc1N1CCN(C(=O)c2ccc(-c3ccccc3)cc2)CC1 | 0 | 0 | 0 | 0 | 0 | - | -
COc1ccc(N=C2S/C(=C\c3ccc(Cl)c([N+](=O)[O-])c3)C(=O)N2CCN(C)C)cc1 | 53.5 | 0 | 0 | 0 | 0 | - | - | RAD52 DNA ctr=0
O=C(c1cccc2ccccc12)C1CCCN(C(=O)CCc2cnccn2)C1 (stereo not given) | 0 | -21 | 0 | 0 | 0 | 0 | 0
OC(CN1CCN(c2ccccn2)CC1)Cn1c2ccc(Cl)cc2c2cc(Cl)ccc21 (stereo not given) | - | - | 0 | 0 | 0 | - | -
CO[C@@H]1CN(C)C(=O)c2cc(NC(=O)C3CC3)ccc2OC[C@H](C)N(CC2CCOCC2)C[C@@H]1C | 0 | 0 | 0 | 0 | 0 | - | -
CC(C)CC#Cc1ccc([C@H]2[C@@H](CO)N3CCCCN(S(=O)(=O)Cc4ccccc4)C[C@H]23)cc1 | 0 | -21 | 0 | 0 | 0 | - | ?
COc1ccc(C#Cc2ccc([C@@H]3[C@@H](CO)N4CCCCN(C(=O)Nc5ccccc5F)C[C@H]34)cc2)cc1 | 0 | -35 | 0 | 0 | 0 | 0 | ?
C[C@@H]1CCCCO[C@@H](CN(C)C(=O)c2ccncc2)[C@H](C)CN([C@H](C)CO)C(=O)c2cc(NC(=O)c3ccncc3)ccc2O1 | 0 | 0 | 0 | 0 | 0 | - | -
OC(CNCCc1ccc(Cl)cc1)COc1ccc2ccccc2c1 (stereo not given) | 53.3 | 0 | 0 | 0 | 0 | - | - | RAD52 DNA ctr=0
Cc1c(C(=O)Nc2ccc(S(=O)(=O)N(C)C3CCN(C)CC3)cc2)oc2c(Cl)cccc12 | 69.5 | 0 | 0 | 0 | 0 | - | - | RAD52 DNA ctr=0
NS(=O)(=O)c1ccc(NC(=O)CCC(=O)O)cc1 | 0 | -11 | 0 | 0 | 0 | 0 | ?
C[C@H](CO)N1C[C@H](C)[C@@H](CN(C)C(=O)Nc2ccc(C(F)(F)F)cc2)Oc2ccc(N(C)C)cc2C1=O | 0 | 0 | 0 | 0 | 0 | - | -
C[C@H](CO)N1C[C@H](C)[C@H](CN(C)CC2CCCCC2)OCCCC[C@H](C)Oc2ccc(NC(=O)Nc3ccc4c(c3)OCO4)cc2C1=O | 0 | 0 | 0 | 0 | 0 | - | -
Cc1ccc(S(=O)(=O)N(C)C)cc1NC(=O)COC(=O)/C=C/c1ccc2c(c1)OCO2 | 0 | 0 | 0 | 0 | 0 | - | -
COc1ccc(NC(=O)Nc2ccc3c(c2)C(=O)N([C@@H](C)CO)C[C@@H](C)[C@@H](CN(C)S(=O)(=O)c2ccc(Cl)cc2)OCCCC[C@@H](C)O3)cc1 | 0 | 0 | 0 | 0 | 0 | - | -
O=C(Nc1ccncc1)c1ccc(S(=O)(=O)Nc2ccccc2)cc1 | 0 | -23 | - | - | - | 0 | ?
CCOc1ccc2nc(N(CCN(C)C)C(=O)c3cc4ccccc4cc3OC)sc2c1 | - | - | 0 | 0 | 0 | - | -
O=S(=O)(Cc1ccccc1)N1CCCCN2[C@@H](CO)[C@H](c3ccc(C#Cc4ccccc4)cc3)[C@@H]2C1 | 0 | -47 | 0 | 0 | 0 | - | ?
CC[n+]1c(C)cc2c(sc3ccccc32)c1C | 57 | -22 | - | - | - | 0 | 0 | RAD52 DNA ctr=0
COc1ccccc1Cn1c(C(C)C)nc2ccccc21 | 0 | 0 | 0 | 0 | 0 | - | -
Cc1ccccc1S(=O)(=O)N1C[C@H]2CON(C)[C@H]2C[C@H]1c1cccc(-c2ccc(C#N)cc2)c1 | 0 | -18 | 0 | 0 | 0 | ? | -
CCc1cccc(NC(=O)c2ccc3c(=O)n4c(nc3c2)CCCCC4)c1 | 0 | -19 | 0 | 0 | 0 | 0 | 0
